For data set [1], the target named is T1, Amine oxidase [copper-containing] 3 (Rattus norvegicus, UniProt O08590).
T1 sequence (O08590 whole entry): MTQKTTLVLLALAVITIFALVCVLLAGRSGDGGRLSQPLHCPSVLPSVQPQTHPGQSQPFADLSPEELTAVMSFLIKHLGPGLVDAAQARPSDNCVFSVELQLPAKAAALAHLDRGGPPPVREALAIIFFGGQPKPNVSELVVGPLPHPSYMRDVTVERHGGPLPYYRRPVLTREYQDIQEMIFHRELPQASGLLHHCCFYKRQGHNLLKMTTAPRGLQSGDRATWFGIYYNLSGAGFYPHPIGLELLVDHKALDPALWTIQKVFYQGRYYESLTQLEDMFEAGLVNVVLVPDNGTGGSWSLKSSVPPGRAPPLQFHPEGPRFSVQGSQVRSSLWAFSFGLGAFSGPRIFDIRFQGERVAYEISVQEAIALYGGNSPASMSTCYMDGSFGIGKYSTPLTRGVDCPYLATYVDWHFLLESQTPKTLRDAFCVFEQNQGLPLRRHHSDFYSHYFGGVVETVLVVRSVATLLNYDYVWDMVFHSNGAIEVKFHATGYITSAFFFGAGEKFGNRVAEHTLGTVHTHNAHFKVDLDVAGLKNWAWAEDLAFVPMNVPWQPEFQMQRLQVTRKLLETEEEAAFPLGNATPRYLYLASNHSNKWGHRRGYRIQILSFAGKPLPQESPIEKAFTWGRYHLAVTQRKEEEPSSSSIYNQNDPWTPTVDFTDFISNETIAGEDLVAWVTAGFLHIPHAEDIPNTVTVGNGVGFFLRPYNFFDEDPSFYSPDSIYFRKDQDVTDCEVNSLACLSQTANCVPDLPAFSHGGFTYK
The data set is described as follows: Inhibition of SSAO in rat lung. A digest of the protocol:
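Enzyme source is a rat lung homogenate: tissue homogenized 1:20 (w/v) in 10 mM potassium phosphate pH 7.8, then spun at 10000g for 10 min at 4 °C. Reaction stopped with citric acid, toluene/ethyl acetate extract counted by scintillation. IC50 taken from background-corrected dose-response curves (10^-3 to 10^-10 M).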

Data set [2] can be described thus: AUC in Sprague-Dawley rat at 5 mg/kg, po. Format: ADME, organism-based. Details: dose 5 mg/kg, route oral. As to conditions: plasma. A digest of the protocol: (§1)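 Single oral dose of 5.0 mg/kg given to cannulated female Sprague Dawley rats, then plasma concentrations followed over time. Parameters come from noncompartmental analysis and are reported as mean ± SD (n = 3).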

Data set [3] is described as follows: Tmax in Sprague-Dawley rat at 5 mg/kg, po. It is filed as ADME, organism-based. Also on record: dose 5 mg/kg, route oral. As to conditions: in vivo. Summed up:
as §1

The nature of data set [4]: AUC (infinity) in Sprague-Dawley rat at 5 mg/kg, po. Format: ADME, organism-based. Details: time infinity, dose 5 mg/kg, route oral. The following applies: plasma. A digest of the protocol:
as §1

For data set [5], the target named is T2, Amine oxidase [flavin-containing] A (Homo sapiens, UniProt P21397).
T2 sequence (P21397 whole entry): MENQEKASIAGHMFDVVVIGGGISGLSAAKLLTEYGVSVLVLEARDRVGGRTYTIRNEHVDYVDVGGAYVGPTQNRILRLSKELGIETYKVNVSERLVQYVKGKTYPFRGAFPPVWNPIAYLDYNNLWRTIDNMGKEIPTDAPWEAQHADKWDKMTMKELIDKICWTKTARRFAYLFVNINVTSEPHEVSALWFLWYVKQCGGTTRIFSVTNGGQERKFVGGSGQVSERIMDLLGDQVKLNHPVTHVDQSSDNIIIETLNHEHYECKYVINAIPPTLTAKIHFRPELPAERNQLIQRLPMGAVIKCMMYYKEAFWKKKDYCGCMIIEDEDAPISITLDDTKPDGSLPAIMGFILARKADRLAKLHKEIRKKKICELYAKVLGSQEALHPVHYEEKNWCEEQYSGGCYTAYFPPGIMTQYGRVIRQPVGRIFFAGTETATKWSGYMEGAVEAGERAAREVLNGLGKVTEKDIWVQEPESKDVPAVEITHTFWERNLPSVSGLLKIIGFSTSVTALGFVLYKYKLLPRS
The data set can be described thus: Inhibition of recombinant human MAO-A. A digest of the protocol: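 Recombinant human MAO-A measured with a coupled colorimetric assay. IC50 fitted from inhibition curves over 10^-3 to 10^-10 M inhibitor.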

Data set [6] is described as follows: Cmax in Sprague-Dawley rat at 5 mg/kg, po. Details: dose 5 mg/kg, route oral. As to conditions: in vivo. Format: ADME, organism-based. Summed up:
as §1

Data set [7] addresses T3, Amine oxidase [flavin-containing] B (Homo sapiens, UniProt P27338).
T3 sequence (P27338 whole entry): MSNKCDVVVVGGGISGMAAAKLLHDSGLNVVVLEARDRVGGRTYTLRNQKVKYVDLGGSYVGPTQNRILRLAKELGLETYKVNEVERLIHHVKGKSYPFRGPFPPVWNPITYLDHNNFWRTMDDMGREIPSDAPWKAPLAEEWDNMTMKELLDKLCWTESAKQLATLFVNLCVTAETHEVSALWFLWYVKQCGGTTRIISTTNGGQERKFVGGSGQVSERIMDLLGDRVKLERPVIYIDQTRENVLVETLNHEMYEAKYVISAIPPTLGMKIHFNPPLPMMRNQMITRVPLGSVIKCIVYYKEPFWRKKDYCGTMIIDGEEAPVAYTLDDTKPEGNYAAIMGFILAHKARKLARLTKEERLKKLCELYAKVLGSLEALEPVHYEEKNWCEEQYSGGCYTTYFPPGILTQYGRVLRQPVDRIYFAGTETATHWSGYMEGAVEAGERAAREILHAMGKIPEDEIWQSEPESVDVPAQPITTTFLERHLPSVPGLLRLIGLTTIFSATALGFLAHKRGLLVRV
The data set can be described thus: Inhibition of recombinant human MAO-B.

The nature of data set [8]: Half life in Sprague-Dawley rat at 5 mg/kg, po. Format: ADME, organism-based. Details: dose 5 mg/kg, route oral. As to conditions: in vivo. A digest of the protocol:
as §1

Some results are limits rather than exact numbers.

In general, IC50 refers to the concentration that gives 50% inhibition. Regarding `C=C(CNNC(C)C)c1ccc(F)cc1`, the IC50 in data set [1] is more than 1000 nM.

The compound `C=C(CNNC)c1ccc(F)cc1` yielded a 50% inhibitory concentration (IC50) in data set [1] of 1.7 nM.

Usually AUC stands for the area under the concentration-time curve, a measure of exposure. Read a high AUC as high exposure. For orientation: Tmax means the time at which the peak concentration occurs. By AUC(0-inf) is commonly meant the area under the concentration-time curve extrapolated to infinity. Read a low AUC(0-inf) as low exposure. As usually defined, the Cmax is the highest concentration seen after dosing. What is called half-life is the time needed for the level to fall by half in the phase considered. The compound `C=C(CNN)c1ccccc1.Cl` had an AUC in data set [2] of 1340 ng·h/mL. In addition, in data set [3], the time to peak (Tmax) is 0.5 h. The same compound gave an AUC(0-inf) in data set [4] of 3310 ng·h/mL. Moreover, the IC50 in data set [1] came to 2 nM; in data set [5], 1300 nM; in data set [7] it was 71000 nM. This compound also came in with a Cmax in data set [6] of 366 ng/mL. This compound also displayed a half-life in data set [8] of 11.3 h.

In the case of `C=C(CNN)c1ccc(F)cc1`, the IC50 was 6.1 nM in data set [1] and 6000 nM in data set [5].

Turning to `C=C(CNN)c1ccc(Cl)cc1`, in data set [1], the IC50 amounted to 3 nM.

Regarding `C=C(CN(N)Cc1ccccc1)c1ccc(F)cc1`, the IC50 in data set [1] is more than 1000 nM.

In data set [1], `C=C(CNNCc1ccccc1)c1ccc(F)cc1` came in with an IC50 of more than 1000 nM.

In data set [1], `C=C(CNNCC)c1ccc(F)cc1` showed an IC50 of 2.3 nM.

`C=C(CN(C)N)c1ccc(F)cc1`: in data set [1], the IC50 stood at 240 nM.

Turning to `C=C(CNN)c1ccccc1C`, the figures for the IC50 in data set [1], in data set [5] and in data set [7] were 4 nM, 2000 nM and 90000 nM, respectively.

In turn, `NNC/C(=C/F)c1ccccc1` displayed a half-inhibitory concentration (IC50) in data set [1] of 5 nM.

The compound `C=C(CN(N)CC)c1ccc(F)cc1` showed an IC50 in data set [1] of 630 nM.

In data set [1], `C=C(CN(N)C(C)C)c1ccc(F)cc1` gave an IC50 of 420 nM.
